The list is not random: actives were taken first. Their share in the collection is about 3%.
MC4R ag barr: agonists of human melanocortin 4 receptor (MC4R) beta-arrestin; P32245; U2OS MC4R beta-arrestin complementation, luminescence; percent of melanotan II response, DMSO zero; activation, % at 8.9 µM; hit rate 0.98% among 360,000;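 active = activation above a per-plate cutoff, the mean activation of sample wells on that plate plus 3 SD, cut at about 8% in these data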
PfG6PD inh: PfG6PD (Plasmodium falciparum) enzyme inhibition; PfGluPho enzyme, NADPH resazurin-diaphorase fluorescence; inhibition, % at 20 µM; hit rate 0.78% among 350,000; AID 504690;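 active = inhibition reaching at least a set limit at 20 µM in the primary screen, cut at about 59% in these data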;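 also: 0% = DMSO wells with substrate and 100% = DMSO wells lacking glucose-6-phosphate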
B2AR ag: activates human beta-2 adrenergic receptor causing internalization. P07550. Am2.2-beta2AR cells, FAP receptor internalization, flow cytometry. response, % (concentration not given with the values). hit rate 0.43% among 340,000;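 active = response above a set limit, near 3 SD of response in nonfluorescent compounds, cut at about 42% in these data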
MC4R antagonist: human MC4R antagonism in cAMP assay; P32245; MC4R-expressing cells, MTII-stimulated cAMP, LANCE TR-FRET; inhibition, % at 6.5 µM; hit rate 0.48% among 360,000; AID 540295;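 active = inhibition above its plate's cutoff, the mean of tested wells on that plate plus 3 SD, cut at about 29% in these data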;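 also: 0% = Melanotan II alone and 100% = Melanotan II plus saturating MCL0020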
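System – human MC4R-expressing U2OS cells · Also added – Melanotan II · Dosing – one concentration, 6.5 µM nominal · Timing – 30-min compound, 1-h challenge, 1-h detection, room temperature · Measured by – Eu-cAMP/anti-cAMP TR-FRET, emission 671 nm · Replicates – singlicate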
ABHD5-PLIN5 inh: blocks binding of human ABHD5 to perilipin-5; Split G. princeps luciferase complementation, luminescence, 4 h; inhibition, % at 4 µM; hit rate 0.78% among 360,000;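 active = inhibition above the mean inhibition across every tested compound plus 3 SD, cut at about 22% in these data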;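 also: 0% = DMSO only wells and the 100% control is not disclosed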
ABHD5 PLIN5 conf: confirmation of human ABHD5-PLIN5 interaction inhibitors | hit rate 67% among 2,200 | inhibition, % at 4 µM | biochemical ABHD5-PLIN5 interaction, luminescence | shares compounds with ABHD5-PLIN5 inh; in the data active = inhibition above about 23%;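 also: 0% = DMSO vehicle wells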
HNF4 split-luc: HNF4 split-luciferase signal hit, counter-screen; shares compounds with ABHD5-PLIN5 inh; HNF4 dimerization, luminescence, biochemical; inhibition, % at 4 µM; hit rate 77% among 2,200; AID 651674;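 active = mean inhibition across replicate wells exceeding the computed hit threshold, cut at about 13% in these data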;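 also: light from luciferase halves that rejoin when HNF4 fusion proteins dimerize; 0% = DMSO only wells and the 100% control is not given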
Target sequence (P41235 whole entry, looked up, the tested form may be a part): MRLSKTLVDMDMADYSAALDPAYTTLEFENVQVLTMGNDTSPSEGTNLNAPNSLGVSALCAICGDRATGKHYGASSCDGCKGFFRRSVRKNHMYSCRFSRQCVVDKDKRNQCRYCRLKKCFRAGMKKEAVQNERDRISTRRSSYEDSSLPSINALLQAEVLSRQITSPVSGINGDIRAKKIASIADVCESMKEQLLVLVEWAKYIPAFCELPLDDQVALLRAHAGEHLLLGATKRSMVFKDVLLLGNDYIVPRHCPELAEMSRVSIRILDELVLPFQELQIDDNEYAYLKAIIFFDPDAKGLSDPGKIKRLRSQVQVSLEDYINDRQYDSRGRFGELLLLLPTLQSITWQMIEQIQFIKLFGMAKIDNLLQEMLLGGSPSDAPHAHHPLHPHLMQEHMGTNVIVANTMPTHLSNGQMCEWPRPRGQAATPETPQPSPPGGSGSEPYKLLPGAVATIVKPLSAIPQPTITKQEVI
The depositor's hits bear a star.

What do the screens show for `CNC(=S)N(C)/N=C1/C(=O)N(Cc2c(Cl)cccc2Cl)c2ccccc21`?
MC4R ag barr: 4; PfG6PD inh: 41; B2AR ag: 29; MC4R antagonist: -5; ABHD5-PLIN5 inh: 27*; ABHD5 PLIN5 conf: -4; HNF4 split-luc: 16*

Results for CCOC(=O)/C(=C/c1ccc(OC(F)F)cc1)C1=Nn2c(nnc2-c2ccc(Cl)cc2)SC1 ?
MC4R ag barr: 2; PfG6PD inh: 47; B2AR ag: 27; MC4R antagonist: 14; ABHD5-PLIN5 inh: 42*; ABHD5 PLIN5 conf: 101*; HNF4 split-luc: 91*

Results for O=C(Oc1ccc(C(=S)N2CCOCC2)cc1)c1ccc([N+](=O)[O-])cc1[N+](=O)[O-] ?
MC4R ag barr: -3; PfG6PD inh: 21; B2AR ag: 6; MC4R antagonist: 0; ABHD5-PLIN5 inh: -6

How did O=C1/C(=C/c2cccnc2)CC/C1=C\c1cccnc1 do in these assays?
MC4R ag barr: -2; PfG6PD inh: 11; B2AR ag: 0; MC4R antagonist: 15; ABHD5-PLIN5 inh: 42*; ABHD5 PLIN5 conf: 72*; HNF4 split-luc: 50*

Results for COC(=O)C(Cc1ccc(O)cc1)NC(=O)CCOc1ccc(OC)cc1 (configuration not stated) ?
MC4R ag barr: 0; PfG6PD inh: -7; B2AR ag: -8; MC4R antagonist: 5; ABHD5-PLIN5 inh: 1

What do the screens show for `CCOC(=O)/C(=N/O)C1=NC(C)(C)Cc2cc(C)c(C)cc21`?
MC4R ag barr: -1; PfG6PD inh: -4; B2AR ag: -2; MC4R antagonist: -6; ABHD5-PLIN5 inh: 1

What do the screens show for `CCc1ccc2c(c1)NC(=O)C2(C)Cc1ccccc1C#N` (configuration not stated)?
MC4R ag barr: -1; MC4R antagonist: -4; ABHD5-PLIN5 inh: -13

What do the screens show for `COc1cc(OC)cc(C(=O)NC(c2ccccc2)c2ccccc2)c1`?
MC4R ag barr: 1; PfG6PD inh: 1; B2AR ag: 0; MC4R antagonist: 2; ABHD5-PLIN5 inh: -26

Results for O=C1OC(c2ccccc2)/C(=C(/O)c2ccc(Cl)cc2)C1=O (configuration not stated) ?
MC4R ag barr: -1; PfG6PD inh: -41; B2AR ag: 0; MC4R antagonist: 8; ABHD5-PLIN5 inh: 16

Results for C=C(C)Cn1c(-c2ccncc2)n[nH]c1=S ?
MC4R ag barr: -2; PfG6PD inh: 10; B2AR ag: 26; MC4R antagonist: 6; ABHD5-PLIN5 inh: -5

What do the screens show for `O=C(Nc1cccc(-c2cccc(Cl)c2)c1)C1CCN(Cc2ccc(CO)o2)CC1`?
MC4R ag barr: -2; PfG6PD inh: 1; B2AR ag: 17; MC4R antagonist: 10; ABHD5-PLIN5 inh: 27*; ABHD5 PLIN5 conf: 10; HNF4 split-luc: -1

How did Cn1c(NCCN(CCO)CCCc2ccc([N+](=O)[O-])cc2)cc(=O)n(C)c1=O do in these assays?
MC4R ag barr: 1; PfG6PD inh: 1; B2AR ag: -6; MC4R antagonist: 5; ABHD5-PLIN5 inh: 30*; ABHD5 PLIN5 conf: 2; HNF4 split-luc: 2

Results for Cc1ccc(C2=Nc3ccccc3SC(c3cccc([N+](=O)[O-])c3)C2)cc1 (configuration not stated) ?
MC4R ag barr: -1; PfG6PD inh: 20; B2AR ag: 4; MC4R antagonist: 13; ABHD5-PLIN5 inh: 59*; ABHD5 PLIN5 conf: 3; HNF4 split-luc: 73*

How did NC(=O)COc1ccc2oc(=O)cc(-c3cc4ccccc4o3)c2c1 do in these assays?
MC4R ag barr: -2; PfG6PD inh: 5; B2AR ag: 4; MC4R antagonist: -6; ABHD5-PLIN5 inh: -3

Results for Cc1ccc(S(=O)(=O)N2C[C@H]3n4c(=O)ccc(=O)n4C[C@H](OC(=O)NCc4ccccc4F)[C@@]3(O)C2)cc1 ?
MC4R ag barr: -1; PfG6PD inh: 11; MC4R antagonist: 10; ABHD5-PLIN5 inh: 25*; ABHD5 PLIN5 conf: 49*; HNF4 split-luc: 42*

Results for CN(C(=O)c1cc2n(n1)C(C(F)(F)F)CC(c1ccco1)N2)c1ccc(OC(F)(F)F)cc1 (configuration not stated) ?
MC4R ag barr: 0; PfG6PD inh: 5; B2AR ag: 2; MC4R antagonist: -9; ABHD5-PLIN5 inh: 1

Results for O=C(Nc1ccc2c(c1)OCCO2)C(c1ccccc1F)n1c(=O)c(-c2ccco2)nc2ccccc21 (configuration not stated) ?
ABHD5-PLIN5 inh: 26*; ABHD5 PLIN5 conf: 32*; HNF4 split-luc: 10

Results for O=C1CC(Sc2nnnn2-c2ccccc2)C(=O)N1c1cccc(Cl)c1 (configuration not stated) ?
MC4R ag barr: 0; PfG6PD inh: 32; B2AR ag: 8; MC4R antagonist: 27; ABHD5-PLIN5 inh: 37*; ABHD5 PLIN5 conf: 62*; HNF4 split-luc: 104*

Results for C=CCn1c(C)nnc1SCC(=O)Nc1cc(S(=O)(=O)N2CCCC2)ccc1Cl ?
MC4R ag barr: -2; PfG6PD inh: 1; B2AR ag: 7; MC4R antagonist: 17; ABHD5-PLIN5 inh: -1

What do the screens show for `Cc1ccc(NC(=O)CN2C(=O)N/C(=C/c3ccc(C)o3)C2=O)cc1`?
MC4R ag barr: 0; PfG6PD inh: 43; B2AR ag: 3; MC4R antagonist: 5; ABHD5-PLIN5 inh: 42*; ABHD5 PLIN5 conf: 46*; HNF4 split-luc: 88*

Results for CC(C)C[C@@H]1CN=C(N)N1C[C@@H]1CCCN1C[C@H](C)N1C[C@@H](Cc2ccccc2)N(CCc2ccc(Cl)c(Cl)c2)C1=N ?
MC4R ag barr: 2; PfG6PD inh: 10; B2AR ag: -8; MC4R antagonist: 11; ABHD5-PLIN5 inh: 27*; ABHD5 PLIN5 conf: 14; HNF4 split-luc: 2

Results for COC1=C(OC)C(=O)C(CCCCCCCCCCO)=C(C)C1=O ?
MC4R ag barr: 2; MC4R antagonist: 7; ABHD5-PLIN5 inh: -4

What do the screens show for `COc1cc2c(cc1NC(=O)CC1SC(N3CCCC3)=NC1=O)oc1ccccc12` (configuration not stated)?
MC4R ag barr: -1; PfG6PD inh: 25; B2AR ag: 5; MC4R antagonist: 8; ABHD5-PLIN5 inh: 29*; ABHD5 PLIN5 conf: 16; HNF4 split-luc: 10

Results for C=CCN1C(=O)N/C(=C/c2ccc(C)o2)C1=O ?
MC4R ag barr: -1; PfG6PD inh: 11; B2AR ag: 9; MC4R antagonist: -5; ABHD5-PLIN5 inh: 31*; ABHD5 PLIN5 conf: 14; HNF4 split-luc: 88*

How did Oc1ccc(N=Nc2ccccc2)o1 do in these assays?
MC4R ag barr: 0; PfG6PD inh: 21; B2AR ag: 8; MC4R antagonist: 2; ABHD5-PLIN5 inh: 41*; ABHD5 PLIN5 conf: 66*; HNF4 split-luc: 68*

Results for CC(OC(=O)c1ccco1)C(=O)NC1CCCCC1 (configuration not stated) ?
MC4R ag barr: -1; PfG6PD inh: -6; B2AR ag: -3; MC4R antagonist: 0; ABHD5-PLIN5 inh: -6
